Test [1] concerns the target T1, Polyunsaturated fatty acid 5-lipoxygenase (Homo sapiens) (UniProt P09917).
T1 sequence (whole entry): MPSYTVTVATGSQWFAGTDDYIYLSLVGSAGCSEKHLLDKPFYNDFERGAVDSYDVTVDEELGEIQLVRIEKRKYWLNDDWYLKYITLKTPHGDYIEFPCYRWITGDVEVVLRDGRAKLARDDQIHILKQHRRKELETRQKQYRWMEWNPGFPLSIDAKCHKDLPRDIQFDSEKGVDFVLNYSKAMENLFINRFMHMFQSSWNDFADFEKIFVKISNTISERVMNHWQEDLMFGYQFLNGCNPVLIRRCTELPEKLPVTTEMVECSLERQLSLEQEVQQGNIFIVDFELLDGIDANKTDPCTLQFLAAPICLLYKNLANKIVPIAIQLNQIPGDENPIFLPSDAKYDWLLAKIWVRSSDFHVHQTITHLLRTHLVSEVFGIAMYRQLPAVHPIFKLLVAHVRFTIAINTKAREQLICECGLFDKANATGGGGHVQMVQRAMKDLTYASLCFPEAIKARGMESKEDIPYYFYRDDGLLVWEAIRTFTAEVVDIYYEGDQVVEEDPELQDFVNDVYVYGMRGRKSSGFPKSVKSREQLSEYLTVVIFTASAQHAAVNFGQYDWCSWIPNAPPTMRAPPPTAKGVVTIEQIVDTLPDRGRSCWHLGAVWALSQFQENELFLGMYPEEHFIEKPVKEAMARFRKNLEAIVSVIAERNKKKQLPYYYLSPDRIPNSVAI
Nature of the test: Inhibition of partially purified human 5-LO expressed in Escherichia coli assessed as remaining 5-LO activity at 1 uM; values are per cent of control.

In test [2] the target is T1, Polyunsaturated fatty acid 5-lipoxygenase (Homo sapiens). As to the kind of experiment: Inhibition of partially purified human 5-LO expressed in Escherichia coli assessed as remaining 5-LO activity at 10 uM; values are per cent of control.
Test [3] has as its target T2, Polyunsaturated fatty acid 5-lipoxygenase (Homo sapiens, UniProt P09917).
T2 sequence (P09917 whole entry): T1 sequence (whole entry)
Nature of the test: Inhibition of 5-LO activity in ionophore A23187 and arachidonic-stimulated human intact PMNL. It counts as functional. In a few lines: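 Freshly isolated human PMNL from healthy-donor leukocyte concentrates (dextran sedimentation, Nycoprep, hypotonic erythrocyte lysis), 5 × 10^6 cells/mL in PBS pH 7.4 with 1 mg/mL glucose and 1 mM CaCl2. 5-LO products analysed by HPLC; n ≥ 3, mean ± SEM.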

In test [4] the target is T2, Polyunsaturated fatty acid 5-lipoxygenase. Nature of the test: Inhibition of partially purified human 5-LO expressed in Escherichia coli. In short, it runs like this:
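Recombinant 5-LO from E. coli MV1190 (pT3-5LO, expressed at 27 °C), partially purified by ammonium sulfate precipitation and ATP-agarose chromatography of the S100 fraction. 0.5 µg protein in PBS pH 7.4 with 1 mM EDTA and 1 mM ATP, compound 5-10 min at 4 °C. Started with 2 mM CaCl2 and 20 µM arachidonic acid, 10 min at 37 °C, methanol stop. HPLC product analysis as remaining activity; n ≥ 3, mean ± SEM.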

By residual activity is commonly meant the activity still measured, relative to the control. What is called IC50 is the concentration that gives 50% inhibition. Read a high IC50 as lower potency.

In the case of `Cc1cc(OCCN2CCOCC2)c(C)c2c1CCC(C(C)C(=O)Nc1nccs1)C2` (stereo unspecified), the residual activity in test [1] stood at 74%; in test [2], 62%.
With `COc1cc(C)c2c(c1C)CC(C(C)C(=O)Nc1ccccn1)CC2` (stereo unspecified), the IC50 in test [3] turned out to be 5 µM; in test [4] it was 0.8 µM. Further, the residual activity in test [1] was 54%; in test [2], 42%.
On the same counts, the results for `COc1cc(C)c2c(c1C)CC(C(C)C(=O)NCc1ccco1)CC2` (stereo unspecified) are more than 10 µM, 0.9 µM, 47% and 41%.
The matching figures for `COc1ccccc1CC(=O)Nc1nc2c(s1)CC1(C)CCC3C(C)C(=O)OC3C1C2C` (stereo unspecified): 4 µM, more than 10 µM, 87% and 86%.
The matching figures for `COc1cc(C)c2c(c1C)CC(C(C)C(=O)NC(C)(C)C)CC2` (stereo unspecified): more than 10 µM, 4 µM, 55% and 42%.
For `COc1ccc(C(=O)Nc2nc3c(s2)CC2(C)CCC4C(C)C(=O)OC4C2C3C)cc1` (stereo unspecified), the half-inhibitory concentration (IC50) in test [3] is 6 µM; in test [4], more than 10 µM. Also, the residual activity was found to be 57% in test [1] and 78% in test [2].
With `COc1cc(C)c2c(c1C)CC(C(C)C(=O)Nc1nccs1)CC2` (stereo unspecified), the residual activity in test [1] is 73%; in test [2], 56%.
Regarding `CC1C(=O)OC2C1CCC1(C)Cc3sc(NC(=O)C4CCCC4)nc3C(C)C21` (stereo unspecified), the figures for the concentration for half-maximal inhibition (IC50) in test [3] and in test [4] were 8 µM and 10 µM, respectively. The values for the residual activity in test [1] and in test [2] were 66% and 52%, respectively.
The matching figures for `CC1C(=O)OC2C1CCC1(C)Cc3sc(NC(=O)c4ccc5c(c4)OCO5)nc3C(C)C21` (stereo unspecified): 2 µM, more than 10 µM, 67% and 96%.
On the same counts, the results for `Cc1nnsc1C(=O)Nc1nc2c(s1)CC1(C)CCC3C(C)C(=O)OC3C1C2C` (stereo unspecified) are 10 µM, more than 10 µM, 87% and 88%.
The matching figures for `CCCOc1cc(C)c2c(c1C)CC(C(C)C(=O)Nc1nccs1)CC2` (stereo unspecified): 0.8 µM, 1 µM, 50% and 36%.
Turning to `COCCOc1cc(C)c2c(c1C)CC(C(C)C(=O)NC1CCCC1)CC2` (stereo unspecified), the IC50 in test [3] and in test [4] was more than 10 µM in each case. The residual activity came to 67% in test [1] and 56% in test [2].
For the compound `Cc1cc(OCCN(C)C)c(C)c2c1CCC(C(C)C(=O)Nc1nccs1)C2` (stereo unspecified), the IC50 in test [3] is more than 10 µM; in test [4] it was 1 µM. Further, the residual activity in test [1] stood at 55%; in test [2], 65%.
The matching figures for `CC1C(=O)OC2C1CCC1(C)Cc3sc(NC(=O)Nc4ccc(F)cc4F)nc3C(C)C21` (stereo unspecified): 7 µM, 0.6 µM, 46% and 52%.
Regarding `CCCOc1cc(C)c2c(c1C)CC(C(C)C(=O)NCc1cccs1)CC2` (stereo unspecified), the IC50 in test [3] is 8 µM; in test [4], 3 µM.
`COc1cc(C)c2c(c1C)CC(C(C)C(=O)NCc1cccs1)CC2` (stereo unspecified): the concentration for half-maximal inhibition (IC50) in test [3] was 8 µM; in test [4], more than 10 µM. The residual activity in test [1] and in test [2] was 64% each time.
On to `CCCOc1cc(C)c2c(c1C)CC(C(C)C(=O)Nc1ccccn1)CC2` (stereo unspecified), for which the IC50 was 0.9 µM in test [3] and 6 µM in test [4].
On to `CCCOc1cc(C)c2c(c1C)CC(C(C)C(=O)Nc1ncc(C)s1)CC2` (stereo unspecified), for which the values for the 50% inhibitory concentration (IC50) in test [3] and in test [4] were 1 µM and 0.8 µM, respectively.
Consider `CC1C(=O)OC2C1CCC1(C)Cc3sc(NC(=O)NCc4ccccc4)nc3C(C)C21` (stereo unspecified), for which the half-maximal inhibitory concentration (IC50) in test [3] is 3 µM; in test [4] it was more than 10 µM. Also, the residual activity in test [1] was found to be 78%; in test [2], 54%.
`Cc1cc(OCCN(C)C)c(C)c2c1CCC(C(C)C(=O)Nc1ccccn1)C2` (stereo unspecified): the figures for the residual activity in test [1] and in test [2] were 56% and 73%, respectively.
In the case of `CSc1cccc(NC(=O)Nc2nc3c(s2)CC2(C)CCC4C(C)C(=O)OC4C2C3C)c1` (stereo unspecified), the figures for the IC50 in test [3] and in test [4] were 4 µM and 1 µM, respectively. In addition, the residual activity worked out at 55% in test [1] and 67% in test [2].
Turning to `COc1cc(C(=O)Nc2nc3c(s2)C[C@]2(C)CC[C@@H]4[C@H](OC(=O)[C@H]4C)[C@H]2[C@@H]3C)cc(OC)c1OC`, the figures for the IC50 in test [3] and in test [4] were 0.9 µM and more than 10 µM, respectively. Moreover, the residual activity in test [1] is 65%; in test [2], 60%.
